Assay results reported in ChEMBL document CHEMBL3992515, “Design, synthesis, and evaluation of a novel series of macrocyclic inhibitors of norovirus 3CL protease” (Eur J Med Chem, 2017).

Columns and labels:
[1] = test system: Murine norovirus; test: Antiviral activity against MNV replicon infected in mouse RAW264.7 cells assessed as inhibition of viral RNA replication after 24 hrs; conditions: RAW264.7, 24 h
[2] = test system: Norovirus; test: Antiviral activity against Norovirus replicon infected in human HG23 cells assessed as inhibition of viral RNA replication after 48 hrs by qRT-PCR method; assay type: functional, cell-based
Summary of the method: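 HG23 cells (NV replicon-harboring hepatoma), confluent and semi-confluent, given medium with DMSO (<0.1%) or compound up to 20 μM for 48 h. Total RNA extracted and viral genome quantified by real-time qRT-PCR. EC50 fitted from dose-response; average of at least two determinations.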

[3] = Cytotoxicity against human HG23 cells after 48 hrs by crystal violet staining-based assay; assay type: cell-based; conditions: for CC50 at 48 h: HG23 cells, read-out: TC50; for CC50: hg23, 48 h, 48 h, read-out: TC50 (the source's name)
Summary of the method: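 Confluent NV replicon-bearing hepatoma HG23 cells exposed to compound at 1 to 100 μM for 48 h. Cytotoxicity read by CytoTox 96 nonradioactive assay and crystal violet staining; CC50 taken as concentration giving 50% cell death, averaged over at least two determinations.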

[4] = Inhibition of Norovirus 3CLpro using Edans-DFHLQ/GP-Dabcyl as substrate preincubated for 30 mins followed by substrate addition measured after 1 hr by FRET assay
Summary of the method: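 Protease and serial compound dilutions up to 100 μM (or DMSO) held in 20 mM HEPES pH 8, 200 mM NaCl, 0.4 mM EDTA, 60% glycerol, 6 mM DTT at 37°C for 30 min, then substrate added. Fluorescence (ex 360/em 460 nm) read 1 h later, background subtracted (no-protease well). IC50 from variable-slope curve fit; average of at least two determinations.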

[5] = test system: Murine norovirus; test: Antiviral activity against MNV replicon infected in mouse RAW264.7 cells assessed as inhibition of viral RNA replication after 24 hrs; assay type: functional, cell-based
Summary of the method: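 Confluent RAW264.7 cells infected with MNV at MOI 0.1 for 1 h; inoculum then replaced with medium containing compound (up to 20 μM) or DMSO (0.1%). Further 24 h incubation; virus replication quantified by TCID50 titration. EC50 from dose-response fitting; values average of at least two determinations.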

Structure (SMILES)	EC50 [1]	EC50 ([2]; Norovirus, HG23, 48 h)	CC50 at 48 h [3]	IC50 [4]	EC50 [2]	EC50 [5]	CC50 [3]
C[C@@H]1NC(=O)OC(c2cccc(Cl)c2)CCCCCNC(=O)CC[C@@H](C=O)NC1=O (stereo partly drawn)	> 20 µM	> 20 µM	> 100 µM	> 100 µM			
CC(C)C[C@@H]1NC(=O)OC(c2cccc(Cl)c2)CCCCCNC(=O)CC[C@@H](C(O)S(=O)(=O)O)NC1=O (stereo partly drawn)	15.1 µM	1.6 µM	> 100 µM	1.1 µM			
O=C1CC[C@@H](C(O)S(=O)(=O)O)NC(=O)C2(CCCCC2)NC(=O)OC(c2cccc(Cl)c2)CCCCCCN1 (stereo partly drawn)	> 20 µM	> 20 µM	46.6 µM	> 100 µM			
CC(C)C[C@@H]1NC(=O)OC(CCCc2ccccc2)CCCCCNC(=O)CC[C@@H](C(O)S(=O)(=O)O)NC1=O (stereo partly drawn)	> 20 µM	4.6 µM	69.2 µM	6.8 µM			
O=C1CC[C@@H](C(O)S(=O)(=O)O)NC(=O)C2(CCCCC2)NC(=O)OC(c2cccc(Cl)c2)CCCCCN1 (stereo partly drawn)	> 20 µM	> 20 µM	48.5 µM	> 100 µM			
CC(C)C[C@@H]1NC(=O)OC(CCCc2ccccc2)CCCCCNC(=O)CC[C@@H](C=O)NC1=O (stereo partly drawn)	> 20 µM	7.5 µM	71.5 µM	4.2 µM			
O=C[C@@H]1CCC(=O)NC/C=C/CCC(c2cccc(Cl)c2)OC(=O)N[C@@H](CC2CCCCC2)C(=O)N1 (stereo partly drawn)	3.1 µM	1.5 µM	42.3 µM	1.3 µM			
C[C@@H]1NC(=O)OC(c2cccc(Cl)c2)CCCCCCNC(=O)CC[C@@H](C=O)NC1=O (stereo partly drawn)	> 20 µM	9.5 µM	> 100 µM	62.3 µM			
CC(C)C[C@@H]1NC(=O)OC(c2ccccc2)CCCCCNC(=O)CC[C@@H](C=O)NC1=O (stereo partly drawn)	> 20 µM	7.7 µM	> 100 µM	1.3 µM			
CCCCCC1CCCCCNC(=O)CC[C@@H](C=O)NC(=O)[C@H](CC(C)C)NC(=O)O1 (stereo partly drawn)	12.1 µM	3.1 µM	72.7 µM	3.2 µM			
CC(C)C[C@@H]1NC(=O)OC(c2cccc(Cl)c2)CCCCCCNC(=O)CC[C@@H](C=O)NC1=O (stereo partly drawn)	> 20 µM	5.4 µM	67.4 µM	6.3 µM			
CC(C)C[C@@H]1NC(=O)OC(c2cccc(Cl)c2)CCCCCNC(=O)CC[C@@H](C(=O)C(=O)NC2CC2)NC1=O (stereo partly drawn)	15.5 µM	9.1 µM	53.1 µM	2.3 µM			
O=C[C@@H]1CCC(=O)NCCCCCCC(c2cccc(Cl)c2)OC(=O)NC2(CCCCC2)C(=O)N1 (stereo partly drawn)	> 20 µM	> 20 µM	53.3 µM	> 100 µM			
CC(C)C[C@@H]1NC(=O)OC(Cc2ccccc2)CCCCCNC(=O)CC[C@@H](C=O)NC1=O (stereo partly drawn)	> 20 µM	8.8 µM	> 100 µM	4.6 µM			
CC(C)C[C@@H]1NC(=O)OC(Cc2ccccc2)CC/C=C/CNC(=O)CC[C@@H](C=O)NC1=O (stereo partly drawn)	> 20 µM	3.1 µM	> 100 µM	2.5 µM			
CC(C)C[C@@H]1NC(=O)OC(c2cccc(Cl)c2)CCCCCNC(=O)CC[C@@H](C=O)NC1=O (stereo partly drawn)	13.2 µM	1.8 µM	> 100 µM	1.5 µM			
O=C[C@@H]1CCC(=O)NCCCCCC(c2cccc(Cl)c2)OC(=O)NC2(CCCCC2)C(=O)N1 (stereo partly drawn)	> 20 µM	> 20 µM	62.4 µM	> 100 µM			
CCCCCC1CCCCCNC(=O)CC[C@@H](C(O)S(=O)(=O)O)NC(=O)[C@H](CC(C)C)NC(=O)O1 (stereo partly drawn)	14.6 µM	3.5 µM	78.5 µM	5.1 µM			
CC(C)C[C@@H]1NC(=O)OC(c2cccc(Cl)c2)CCCCCONC(=O)CC[C@@H](C=O)NC1=O (stereo in doubt; 36A)	15.5 µM	3.6 µM	68.3 µM	30.5 µM			
CC(C)C[C@@H]1NC(=O)OC(c2cccc(Cl)c2)CCCCCONC(=O)CC[C@@H](C=O)NC1=O (stereo in doubt; 36B)				46.7 µM	5.1 µM	13.4 µM	73.8 µM
O=C[C@@H]1CCC(=O)NCCCCCC(c2cccc(Cl)c2)OC(=O)N[C@@H](CC2CCCCC2)C(=O)N1 (stereo in doubt; form 1)	4.3 µM	2.1 µM	62.4 µM	4.1 µM			
O=C[C@@H]1CCC(=O)NCCCCCC(c2cccc(Cl)c2)OC(=O)N[C@@H](CC2CCCCC2)C(=O)N1 (stereo in doubt; form 2)				6.5 µM	2.5 µM	6.5 µM	45.3 µM
